Assay results published in ChEMBL document CHEMBL1148167, “Isolation of a dihydrobenzofuran lignan from South American dragon's blood (Croton spp.) as an inhibitor of cell proliferation” (J Nat Prod, 1993).
The source made the active and inactive calls. The calls are words filed in the database; no cut-off is given here.

Legend:
HUVEC [1] = assay: Effect on HUVEC cells proliferation assessed as inhibition of [3H]thymidine incorporation at 7.8125 ug/ml after 90 hrs by liquid scintillation counting; type: functional; details: Homo sapiens
Summary of the method: (§1)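 HUVEC seeded at 10×10^3 cells/well, washed after 6 h, then exposed 90 h to twofold dilutions in medium 199 with 2% human adult serum. Pulsed 6 h with 1 μCi [3H]thymidine, TCA-fixed, lysed in 0.1% SDS/0.2 N NaOH, scintillation counted. Incorporation per cell (cpm/cells counted) relative to untreated control gave % inhibition.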

HUVEC [2] = assay: Effect on HUVEC cells proliferation assessed as viable cells at 3.9062 ug/ml after 90 hrs relative to negative control; type: functional; details: Homo sapiens, read-out: Activity
Summary of the method: (§2)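 HUVEC seeded at 10×10^3 cells/well in 20% serum medium. After 6 h, washed and exposed to twofold sample dilutions (250 down to 0.49 μg/ml) in medium 199 with 2% human adult serum for 90 h plus a 6 h thymidine pulse. Cells counted under an inverted microscope after TCA fixation, as % of untreated control.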

HUVEC [3] = assay: Effect on HUVEC cells proliferation assessed as viable cells at 0.9766 ug/ml after 90 hrs relative to negative control; type: functional; details: Homo sapiens, read-out: Activity; summary of the method: as §2
HUVEC [4] = assay: Effect on HUVEC cells proliferation assessed as inhibition of [3H]thymidine incorporation at 0.9766 ug/ml after 90 hrs by liquid scintillation counting; type: functional; details: Homo sapiens; summary of the method: as §1
HUVEC [5] = assay: Effect on HUVEC cells proliferation assessed as viable cells at 1.9531 ug/ml after 90 hrs relative to negative control; type: functional; details: Homo sapiens, read-out: Activity; summary of the method: as §2
HUVEC [6] = assay: Effect on HUVEC cells proliferation assessed as [3H]thymidine incorporation at 0.9766 ug/ml after 90 hrs by liquid scintillation counting relative to negative control; type: functional, Homo sapiens
Summary of the method: (§3)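 HUVEC seeded at 10×10^3 cells/well in medium 199 with 20% human adult serum. After 6 h, washed, then given twofold sample dilutions in medium 199 with 2% human adult serum, 37°, 5% CO2, 90 h. Then 1 μCi [3H]thymidine/well for 6 h. TCA-fixed, DNA solubilized in SDS/NaOH at 60° for 2 h, scintillation counted. cpm/cell expressed as % of untreated control.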

HUVEC [7] = assay: Effect on HUVEC cells proliferation assessed as inhibition of [3H]thymidine incorporation at 31.25 ug/ml after 90 hrs by liquid scintillation counting; type: functional; details: Homo sapiens; summary of the method: as §1
HUVEC [8] = assay: Effect on HUVEC cells proliferation assessed as [3H]thymidine incorporation at 7.8125 ug/ml after 90 hrs by liquid scintillation counting relative to negative control; type: functional, Homo sapiens; summary of the method: as §3
HUVEC [9] = assay: Effect on HUVEC cells proliferation assessed as [3H]thymidine incorporation at 31.25 ug/ml after 90 hrs by liquid scintillation counting relative to negative control; type: functional, Homo sapiens; summary of the method: as §3
HUVEC [10] = assay: Effect on HUVEC cells proliferation assessed as inhibition of [3H]thymidine incorporation at 62.5 ug/ml after 90 hrs by liquid scintillation counting; type: functional; details: Homo sapiens; summary of the method: as §1
HUVEC [11] = assay: Effect on HUVEC cells proliferation assessed as inhibition of [3H]thymidine incorporation at 0.4883 ug/ml after 90 hrs by liquid scintillation counting; type: functional; details: Homo sapiens; summary of the method: as §1
HUVEC [12] = assay: Effect on HUVEC cells proliferation assessed as inhibition of [3H]thymidine incorporation at 125 ug/ml after 90 hrs by liquid scintillation counting; type: functional; details: Homo sapiens; summary of the method: as §1
HUVEC [13] = assay: Effect on HUVEC cells proliferation assessed as [3H]thymidine incorporation at 3.9062 ug/ml after 90 hrs by liquid scintillation counting relative to negative control; type: functional, Homo sapiens; summary of the method: as §3
HUVEC [14] = assay: Effect on HUVEC cells proliferation assessed as inhibition of [3H]thymidine incorporation at 3.9062 ug/ml after 90 hrs by liquid scintillation counting; type: functional; details: Homo sapiens; summary of the method: as §1
HUVEC [15] = assay: Effect on HUVEC cells proliferation assessed as viable cells at 62.5 ug/ml after 90 hrs relative to negative control; type: functional; details: Homo sapiens, read-out: Activity; summary of the method: as §2
HUVEC [16] = assay: Cytotoxicity against HUVEC cell at 250 ug/ml after 6 days; type: cell-based; details: human, 144 h
Summary of the method: (§4)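 HUVEC (passage 2–4) seeded at 4×10^3 cells/well in medium 199 with 20% human adult serum; after 8 h washed twice, then exposed to medium 199 with 5% human adult serum ± sample. Samples were 0.5% stocks in 33% PEG 400, diluted into the medium. Growth was scored microscopically every other day for 6 days against 5% serum (negative) and 30% serum (positive) controls.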

HUVEC [17] = assay: Effect on HUVEC cells proliferation assessed as inhibition of [3H]thymidine incorporation at 15.625 ug/ml after 90 hrs by liquid scintillation counting; type: functional; details: Homo sapiens; summary of the method: as §1
HUVEC [18] = assay: Effect on HUVEC cells proliferation assessed as [3H]thymidine incorporation at 62.5 ug/ml after 90 hrs by liquid scintillation counting relative to negative control; type: functional, Homo sapiens; summary of the method: as §3
HUVEC [19] = assay: Effect on HUVEC cells proliferation assessed as [3H]thymidine incorporation at 125 ug/ml after 90 hrs by liquid scintillation counting relative to negative control; type: functional, Homo sapiens; summary of the method: as §3
HUVEC [20] = assay: Effect on HUVEC cells proliferation assessed as [3H]thymidine incorporation at 0.4883 ug/ml after 90 hrs by liquid scintillation counting relative to negative control; type: functional, Homo sapiens; summary of the method: as §3
HUVEC [21] = assay: Effect on HUVEC cells proliferation assessed as viable cells at 0.4883 ug/ml after 90 hrs relative to negative control; type: functional; details: Homo sapiens, read-out: Activity; summary of the method: as §2
HUVEC [22] = assay: Effect on HUVEC cells proliferation assessed as viable cells at 250 ug/ml after 90 hrs relative to negative control; type: functional; details: Homo sapiens, read-out: Activity; summary of the method: as §2
HUVEC [23] = assay: Induction of HUVEC cell proliferation at 2.5 ug/ml after 6 days; type: functional, cell-based; details: Homo sapiens; summary of the method: as §4
HUVEC [24] = assay: Effect on HUVEC cells proliferation assessed as viable cells at 15.625 ug/ml after 90 hrs relative to negative control; type: functional; details: Homo sapiens, read-out: Activity; summary of the method: as §2
HUVEC [25] = assay: Effect on HUVEC cells proliferation assessed as [3H]thymidine incorporation at 1.9531 ug/ml after 90 hrs by liquid scintillation counting relative to negative control; type: functional, Homo sapiens; summary of the method: as §3
HUVEC [26] = assay: Effect on HUVEC cells proliferation assessed as viable cells at 31.25 ug/ml after 90 hrs relative to negative control; type: functional; details: Homo sapiens, read-out: Activity; summary of the method: as §2
HUVEC [27] = assay: Effect on HUVEC cells proliferation assessed as [3H]thymidine incorporation at 15.625 ug/ml after 90 hrs by liquid scintillation counting relative to negative control; type: functional, Homo sapiens; summary of the method: as §3
HUVEC [28] = assay: Effect on HUVEC cells proliferation assessed as inhibition of [3H]thymidine incorporation at 1.9531 ug/ml after 90 hrs by liquid scintillation counting; type: functional; details: Homo sapiens; summary of the method: as §1
HUVEC [29] = assay: Effect on HUVEC cells proliferation assessed as viable cells at 7.8125 ug/ml after 90 hrs relative to negative control; type: functional; details: Homo sapiens, read-out: Activity; summary of the method: as §2
HUVEC [30] = assay: Effect on HUVEC cells proliferation assessed as viable cells at 125 ug/ml after 90 hrs relative to negative control; type: functional; details: Homo sapiens, read-out: Activity; summary of the method: as §2
HUVEC [31] = assay: Cytotoxicity against HUVEC cell at 5 ug/ml after 6 days; type: cell-based; details: human, 144 h
Summary of the method: (§5)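 HUVEC (passages 2–4) seeded at 4×10^3 cells/well in medium 199 with 20% human adult serum, washed after 8 h, then given medium 199 with 5% human adult serum ± sample (from 0.5% stocks in PEG 400 33%). Growth was scored microscopically every other day for 6 days against 5% serum (negative) and 30% serum (positive) controls, with toxicity graded.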

HUVEC [32] = assay: Cytotoxicity against HUVEC cell at 2.5 ug/ml after 6 days; type: cell-based; details: human, 144 h; summary of the method: as §5
HUVEC [33] = assay: Induction of HUVEC cell proliferation at 0.25 ug/ml after 6 days; type: functional, cell-based; details: Homo sapiens; summary of the method: as §4
HUVEC [34] = assay: Cytotoxicity against HUVEC cell at 25 ug/ml after 6 days; type: cell-based; details: human, 144 h; summary of the method: as §5
HUVEC [35] = assay: Induction of HUVEC cell proliferation at 50 ug/ml after 6 days; type: functional, cell-based; details: Homo sapiens; summary of the method: as §4

COc1ccc([C@H]2Oc3c(OC)cc(CCCO)cc3[C@@H]2CO)cc1OC
inhibition at 7.8125 µg/mL (HUVEC [1]): 79%
viability at 3.9062 µg/mL (HUVEC [2]): 123%
viability at 0.9766 µg/mL (HUVEC [3]): 108%
inhibition at 0.9766 µg/mL (HUVEC [4]): 32%
viability at 1.9531 µg/mL (HUVEC [5]): 123%
Activity (HUVEC [6]): 68%
inhibition at 31.25 µg/mL (HUVEC [7]): 93%
Activity (HUVEC [8]): 21%
Activity (HUVEC [9]): 7%
inhibition at 62.5 µg/mL (HUVEC [10]): 98%
inhibition at 0.4883 µg/mL (HUVEC [11]): -1%
inhibition at 125 µg/mL (HUVEC [12]): 97%
Activity (HUVEC [13]): 29%
inhibition at 3.9062 µg/mL (HUVEC [14]): 71%
viability at 62.5 µg/mL (HUVEC [15]): 231%
Activity (HUVEC [16]): Toxic
inhibition at 15.625 µg/mL (HUVEC [17]): 87%
Activity (HUVEC [18]): 2%
Activity (HUVEC [19]): 3%
Activity (HUVEC [20]): 101%
viability at 0.4883 µg/mL (HUVEC [21]): 108%
viability at 250 µg/mL (HUVEC [22]): 0%
Activity (HUVEC [23]): inactive
viability at 15.625 µg/mL (HUVEC [24]): 169%
Activity (HUVEC [25]): 52%
viability at 31.25 µg/mL (HUVEC [26]): 185%
Activity (HUVEC [27]): 13%
inhibition at 1.9531 µg/mL (HUVEC [28]): 48%
viability at 7.8125 µg/mL (HUVEC [29]): 123%
viability at 125 µg/mL (HUVEC [30]): 46%

COc1ccc2c(=O)oc3c(OC)cc(CCN(C)C)c4c(=O)oc1c2c34 [TASPINE]
Activity (HUVEC [31]): Toxic
Activity (HUVEC [32]): Toxic
Activity (HUVEC [33]): inactive
Activity (HUVEC [34]): Toxic

COc1ccc([C@H]2Oc3c(O)cc(CCCO)cc3[C@@H]2CO)cc1OC
Activity (HUVEC [16]): Toxic
Activity (HUVEC [35]): inactive
